Source: PubChem BioAssay
This excerpt belongs to a sample that is enriched for hits.
D1 mod: D1 dopamine receptor (human) allosteric modulation; HEK293 D1, CRE-luciferase, dopamine EC30 potentiation; actives deviate in either direction; B-score at 10 µM; 5.9% of 58,000 active; AID 641;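 active = luminescence count or its row- and column-corrected plate score outside the 99.7% band of the plate's sample wells, on either side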
Calb biofilm kill: kills Candida albicans biofilms | C. albicans biofilm + clotrimazole, Alamar Blue | inhibition, % at 6 µM | 0.14% of 85,000 active | AID 834;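 active = inhibition above 20%; inactive = inhibition below 20%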;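 also: preformed 24 hr biofilms exposed to compound for 48 hr; 0% = biofilm without compound and 100% = blank killed by clotrimazole plus chlorhexidine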
AP complement: alternative pathway complement inhibition, orthogonal assay; inhibition, % at 5 µM; Human serum alternative complement pathway, LPS-coated ELISA, C3 deposition; tested in compound mixtures; AID 1235; 0.08% of 62,000 active;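 active = inhibition above 30% in each of the two pooled mixtures holding the compound, so the lower value exceeds 30%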;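 also: 0% = serum in Mg-EGTA without compound and 100% = EDTA serum blank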
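Test system: human serum alternative complement pathway, C3 deposition on LPS-coated wells; also added: Plate-bound LPS; doses: 5 µM per compound in ten-compound mixtures; schedule: 1 h at 37 °C; detection: Anti-C3 ELISA, OD 450 nm; evaluation: percent inhibition of C3 deposition onto LPS; repeats: two pool placements per compound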
DAT uptake mod: human DAT dopamine uptake with cocaine, either direction; 1.3% of 110,000 active; LLC-PK1 hDAT cells, [14C]-dopamine uptake with cocaine IC80; actives deviate in either direction; AID 449768; B-score at 10 µM; Q01959;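 active = Z score or B-score, a plate-position-corrected score, falls beyond the plate's 99.7% confidence bounds, in either direction; inactive = both scores lie inside the 99.7% bounds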;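 also: scored against the spread of the other compound wells on the same plate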
Target sequence (Q01959 whole entry, looked up): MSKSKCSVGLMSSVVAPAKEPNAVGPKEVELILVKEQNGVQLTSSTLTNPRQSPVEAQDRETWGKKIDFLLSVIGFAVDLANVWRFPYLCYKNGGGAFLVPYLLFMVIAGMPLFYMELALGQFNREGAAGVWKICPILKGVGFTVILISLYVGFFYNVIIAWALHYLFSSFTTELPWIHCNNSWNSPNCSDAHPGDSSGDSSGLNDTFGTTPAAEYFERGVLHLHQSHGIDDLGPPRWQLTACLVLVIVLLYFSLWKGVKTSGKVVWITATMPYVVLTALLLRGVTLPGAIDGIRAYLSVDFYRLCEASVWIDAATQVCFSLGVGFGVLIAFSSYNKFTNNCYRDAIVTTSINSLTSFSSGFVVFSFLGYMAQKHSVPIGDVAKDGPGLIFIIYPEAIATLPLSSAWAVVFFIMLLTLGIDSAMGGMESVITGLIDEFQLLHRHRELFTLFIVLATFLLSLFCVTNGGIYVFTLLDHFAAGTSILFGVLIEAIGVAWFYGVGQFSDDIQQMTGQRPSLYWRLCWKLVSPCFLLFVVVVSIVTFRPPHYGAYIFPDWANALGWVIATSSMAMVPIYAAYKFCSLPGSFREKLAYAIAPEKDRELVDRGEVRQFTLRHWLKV
MMP-13 inhibitor: MMP13 (human) collagenase inhibition; 0.07% of 65,000 active; MMP-13 fTHP FRET cleavage, Mca fluorescence; P45452; inhibition, % at 4 µM;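 active = inhibition above the mean of compound-free control plate wells plus 3 SD, cut at about 14% in these data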;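 also: 0% = DMSO wells and 100% = wells with reference MMP-13 inhibitor after basal subtraction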
D1 PAM confirm: D1 receptor (human) allosteric modulation, confirmed; shares compounds with D1 mod; HEK293 D1 CRE-luciferase, dopamine EC30 potentiation; hits give high values; luminescence at 10 µM; 88% of 2,200 active;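 active = luminescence in either of two replicates above the same-plate mean plus 3 SD of the low-dose dopamine control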
D1 ag no DA: D1 (human) signaling in absence of dopamine. shares compounds with D1 mod. HEK293 D1 CRE-luciferase, luminescence, no dopamine; hits give high values. luminescence at 10 µM. 0.8% of 1,900 active; in the data active = luminescence above about 3900
Isoprot counter: alters isoproterenol CRE-luciferase response in HEK293 cells | HEK293 D1 CRE-luciferase, isoproterenol EC30 counter-screen; hits give high values | 63% of 2,200 active | AID 647 | luminescence at 10 µM | shares compounds with D1 mod;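 active = luminescence in either replicate above plate mean of wells with a partly effective reference agonist dose plus 3 SD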;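 also: isoproterenol raises cAMP through native beta-adrenoceptor Gs so signal bypasses D1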
Active calls of the source: *.

For O=C(Nc1cccc(-c2csc(-c3ccccc3)n2)c1)c1cccs1 the results were Calb biofilm kill 5 and DAT uptake mod 1.5.
`Cc1ncsc1CCSc1nc2ccccc2c(=O)n1C` gave D1 mod 5.3*, DAT uptake mod 0.61, MMP-13 inhibitor 1, D1 PAM confirm 10832* and Isoprot counter 3184*.
For CCCCCn1c(=NC(=O)c2ccco2)c(C(=O)OCC)cc2c(=O)n3ccccc3nc21 the results were D1 mod 3.2, Calb biofilm kill 8, AP complement 13 and MMP-13 inhibitor -490.
For Nc1nc2sc3c(c2c(=O)s1)CCCC3 the results were D1 mod 14*, Calb biofilm kill 10, AP complement 4, DAT uptake mod -0.24, MMP-13 inhibitor 7, D1 PAM confirm 13312*, D1 ag no DA 1256 and Isoprot counter 3388*.
Screening CCOC(=O)c1ccc(-n2nc(C(F)(F)F)c3c(C)cc(=O)oc32)cc1 returned Calb biofilm kill 8.
For O=C(C1CCC1)N1CCc2cc(S(=O)(=O)N3CCN(c4ccccn4)CC3)ccc21 the results were D1 mod 6.1*, Calb biofilm kill 2, AP complement 7, DAT uptake mod 0.61, MMP-13 inhibitor 6, D1 PAM confirm 10104* and Isoprot counter 3712*.
CNc1nc(OCC(F)(F)F)nc(N2CCN(C34CC5CC(CC(C5)C3)C4)CC2)n1 was read as Calb biofilm kill 0.
`O=C(c1ccccc1)N(Cc1ccccc1)c1ccccn1` gave D1 mod 5.8*, Calb biofilm kill 4, AP complement 22, DAT uptake mod -0.6, MMP-13 inhibitor -6, D1 PAM confirm 9876* and Isoprot counter 2572.
For Cc1nn(CC(=O)NCc2cccc3ccccc23)c(=O)c2ccccc12 the results were Calb biofilm kill 2 and DAT uptake mod -0.092.
For Cn1c(=O)[nH]c(=O)c2c1nc(N1CCCCC1)n2CCCSc1nc2ccccc2s1 the results were D1 mod 5.7*, Calb biofilm kill -2, DAT uptake mod 1.1, MMP-13 inhibitor 3, D1 PAM confirm 16664*, D1 ag no DA 1660 and Isoprot counter 7192*.
Cc1ccccc1Cn1c(=O)n(CCCC(=O)NCc2ccco2)c(=O)c2ccccc21 was read as D1 mod 5.5*, Calb biofilm kill 7, AP complement 6, DAT uptake mod 0.22, MMP-13 inhibitor 2, D1 PAM confirm 11052*, D1 ag no DA 1848 and Isoprot counter 4208*.
Cn1nc(C(F)(F)F)c(/C=N/OC(=O)c2ccccc2Cl)c1SCc1ccccc1Cl was read as DAT uptake mod 0.018.
`CCc1ccc2oc(=O)cc(CN3CCC(C)CC3)c2c1` gave D1 mod 5.9*, Calb biofilm kill 6, AP complement -10, DAT uptake mod 0.023, MMP-13 inhibitor -1, D1 PAM confirm 10276*, D1 ag no DA 1600 and Isoprot counter 3548*.
CC(CCc1ccccc1)NC(=O)c1cccs1 (stereo unspecified) was read as DAT uptake mod -0.43.
CCOC(=O)N1CCN(C(=O)c2ccc3c(c2)sc2nc(-c4ccc(OC)cc4)cn23)CC1 was read as AP complement 10, DAT uptake mod 0.081 and MMP-13 inhibitor -11.
CCOC(=O)C1CCCCN1Cc1cc(Cl)ccc1O (stereo unspecified) was read as D1 mod 4*, Calb biofilm kill 1, AP complement 23, DAT uptake mod -0.024, D1 PAM confirm 8896* and Isoprot counter 2724*.
`Cc1cc(C)n(-c2nnc3n2N=C(c2c[nH]c4ccccc24)CS3)n1` gave D1 mod 9.8*, Calb biofilm kill 6, AP complement -2, DAT uptake mod 0.74, MMP-13 inhibitor 0, D1 PAM confirm 10564*, D1 ag no DA 1848 and Isoprot counter 3500*.
`C#CCNC(=O)C1=C[C@H](c2ccc(Br)cc2)[C@@H](CCCO)[C@H](OCC)O1` gave DAT uptake mod 1.8.
Screening CNc1nc(C)nc(-c2ccccc2O)n1 returned D1 mod 9.1*, Calb biofilm kill 0, AP complement 15, MMP-13 inhibitor -15, D1 PAM confirm 23276*, D1 ag no DA 1644 and Isoprot counter 4072*.
`Cc1nnc2sc(-c3ccncc3)nn12` gave D1 mod -0.58, Calb biofilm kill 1, AP complement 0, DAT uptake mod -0.35 and MMP-13 inhibitor 4.
`Cc1oc(-c2ccccc2Cl)nc1CS(=O)CC(=O)NCc1cccs1` (stereo unspecified) gave Calb biofilm kill -2 and DAT uptake mod 0.4.
Screening COC(=O)c1ccccc1NC(=O)CN1CCC(NC(=O)c2ccccc2C)CC1 returned D1 mod 4.2*, Calb biofilm kill 7, AP complement 0, DAT uptake mod 0.0096, MMP-13 inhibitor -3, D1 PAM confirm 9492*, D1 ag no DA 1252 and Isoprot counter 3456*.
For Cc1cc(C(=O)Nc2ccc(S(=O)(=O)Nc3nccs3)cc2)c(C)o1 the results were D1 mod 8.4*, Calb biofilm kill 11, AP complement 16, DAT uptake mod -0.48, MMP-13 inhibitor 1, D1 PAM confirm 16172*, D1 ag no DA 1476 and Isoprot counter 3752*.
For COC(=O)CN(c1ccc(OC)cc1)S(=O)(=O)c1ccc(OC)c(OC)c1 the results were D1 mod 3*, Calb biofilm kill 10, AP complement 10, DAT uptake mod 0.36, MMP-13 inhibitor 1, D1 PAM confirm 10376*, D1 ag no DA 1508 and Isoprot counter 3068*.
O=C(CCS(=O)(=O)c1cccc2nsnc12)NC1CCCCCC1 was read as Calb biofilm kill 0 and DAT uptake mod 0.58.
`CCn1ncc2c1C(=O)NC1c3ccccc3C(=O)N21` (stereo unspecified) gave D1 mod 17*, Calb biofilm kill 2, AP complement -2, DAT uptake mod -0.72, MMP-13 inhibitor 1, D1 PAM confirm 21460* and Isoprot counter 3692*.
`CCCC(=O)c1ccc(N2CCN(S(=O)(=O)c3ccccc3)CC2)c(F)c1` gave D1 mod 4.8*, Calb biofilm kill 3, AP complement 4, DAT uptake mod -1.7, MMP-13 inhibitor 1, D1 PAM confirm 4444, D1 ag no DA 1352 and Isoprot counter 2460.
